# Experimental data: ChEMBL document CHEMBL2434863, “Synthesis and in vitro/in vivo antibacterial activity of oxazolidinones having thiocarbamate at C-5 on the A-ring and an amide- or urea-substituted [1,2,5]triazepane or [1,2,5]oxadiazepane as the C-ring” (Eur J Med Chem, 2013)
# Columns and labels:
# Haemophilus influenzae = assay: Antibacterial activity against Haemophilus influenzae SR27914 clinical isolate assessed as growth inhibition by broth microdilution method; assay type: functional
# Staphylococcus aureus [1] = assay: Antibacterial activity against methicillin-resistant Staphylococcus aureus SR3637 infected in JCL/ICR mouse systemic infection model assessed as mortality administered as iv measured over 7 days; assay type: functional; details: 168 h
# Outline: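 Lethal systemic infection model in mice; test agents were given intravenously.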
# MAO-A = molecular target: T1, MAO-A (Rattus norvegicus, UniProt P21396); assay: Inhibition of MAO-A in rat forebrain using [14C]5-HT as substrate at 30 uM incubated for 20 mins prior to substrate addition measured after 5 mins by liquid scintillation counting analysis; assay type: tissue-based; details: probe [14C]5-HT
# T1 sequence (P21396 whole entry): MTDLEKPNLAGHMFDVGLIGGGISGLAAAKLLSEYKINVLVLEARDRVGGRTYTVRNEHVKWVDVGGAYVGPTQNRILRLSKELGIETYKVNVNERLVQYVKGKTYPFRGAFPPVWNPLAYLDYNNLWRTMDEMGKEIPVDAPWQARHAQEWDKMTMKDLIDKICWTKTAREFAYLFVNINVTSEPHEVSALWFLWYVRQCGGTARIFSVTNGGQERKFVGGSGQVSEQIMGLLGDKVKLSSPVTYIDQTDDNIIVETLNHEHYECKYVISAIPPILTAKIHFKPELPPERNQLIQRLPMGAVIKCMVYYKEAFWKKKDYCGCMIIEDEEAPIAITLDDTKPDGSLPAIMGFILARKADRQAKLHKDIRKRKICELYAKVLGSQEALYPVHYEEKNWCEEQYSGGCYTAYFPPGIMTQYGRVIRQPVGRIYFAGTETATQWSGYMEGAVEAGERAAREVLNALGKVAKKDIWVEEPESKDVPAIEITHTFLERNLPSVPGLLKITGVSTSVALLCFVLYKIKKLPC
# Staphylococcus aureus [2] = assay: Antibacterial activity against linezolid-resistant Staphylococcus aureus NRS271 assessed as growth inhibition by broth microdilution method; assay type: functional
# Enterococcus faecalis = assay: Antibacterial activity against Enterococcus faecalis SR1004 clinical isolate assessed as growth inhibition by broth microdilution method; assay type: functional
# Cytochrome P450 3A4 = Cytochrome P450 3A4 (Homo sapiens, UniProt P08684); assay: Inhibition of CYP3A4 in human liver microsomes assessed as terfenadine hydroxylation after 20 mins by LC/MS/MS analysis; assay type: ADME, Microsome
# Cytochrome P450 2C9 = Cytochrome P450 2C9 (Homo sapiens, UniProt P11712); assay: Inhibition of CYP2C9 in human liver microsomes assessed as tolbutamide hydroxylation after 20 mins by LC/MS/MS analysis; assay type: ADME, Microsome
# Staphylococcus aureus [3] = assay: Antibacterial activity against Staphylococcus aureus Smith assessed as growth inhibition by broth microdilution method; assay type: functional
# Staphylococcus aureus [4] = assay: Antibacterial activity against methicillin-resistant Staphylococcus aureus SR3637 assessed as growth inhibition by broth microdilution method; assay type: functional
# MAO-B = molecular target: T2, MAO-B (Rattus norvegicus, UniProt P19643); assay: Inhibition of MAO-B in rat forebrain using [14C]PEA as substrate at 30 uM incubated for 20 mins prior to substrate addition measured after 10 mins by liquid scintillation counting analysis; assay type: tissue-based; details: probe [14C]PEA
# T2 sequence (P19643 whole entry): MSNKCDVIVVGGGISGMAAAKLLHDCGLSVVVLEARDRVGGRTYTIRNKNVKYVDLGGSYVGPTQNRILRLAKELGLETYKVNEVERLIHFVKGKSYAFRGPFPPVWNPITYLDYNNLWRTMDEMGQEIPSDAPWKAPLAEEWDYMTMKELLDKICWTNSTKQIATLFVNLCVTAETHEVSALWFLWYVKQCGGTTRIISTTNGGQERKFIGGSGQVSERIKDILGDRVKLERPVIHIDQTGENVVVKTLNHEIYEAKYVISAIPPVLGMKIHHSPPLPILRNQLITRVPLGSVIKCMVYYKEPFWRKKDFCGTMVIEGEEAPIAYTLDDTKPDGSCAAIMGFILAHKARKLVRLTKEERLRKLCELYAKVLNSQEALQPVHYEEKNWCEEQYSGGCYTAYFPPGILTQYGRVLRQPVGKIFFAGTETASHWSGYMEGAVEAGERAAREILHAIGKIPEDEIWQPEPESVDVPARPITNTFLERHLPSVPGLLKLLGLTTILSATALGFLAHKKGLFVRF
# Staphylococcus aureus [5] = assay: Potency index, ratio of linezolid ED50 to compound ED50 for methicillin-resistant Staphylococcus aureus SR3637 infected in iv dosed JCL/ICR mouse systemic infection model; assay type: functional
# Cytochrome P450 2D6 = Cytochrome P450 2D6 (Homo sapiens, UniProt P10635); assay: Inhibition of CYP2D6 in human liver microsomes assessed as dextromethorphan O-demethylation after 20 mins by LC/MS/MS analysis; assay type: ADME, Microsome
# Cytochrome P450 1A2 = molecular target: T3, Cytochrome P450 1A2 (Homo sapiens, UniProt P05177); assay: Inhibition of CYP1A2 in human liver microsomes assessed as ethoxyresorufin O-deethylation after 20 mins by fluorescence plate reader analysis; assay type: ADME, Microsome
# T3 sequence (P05177 whole entry): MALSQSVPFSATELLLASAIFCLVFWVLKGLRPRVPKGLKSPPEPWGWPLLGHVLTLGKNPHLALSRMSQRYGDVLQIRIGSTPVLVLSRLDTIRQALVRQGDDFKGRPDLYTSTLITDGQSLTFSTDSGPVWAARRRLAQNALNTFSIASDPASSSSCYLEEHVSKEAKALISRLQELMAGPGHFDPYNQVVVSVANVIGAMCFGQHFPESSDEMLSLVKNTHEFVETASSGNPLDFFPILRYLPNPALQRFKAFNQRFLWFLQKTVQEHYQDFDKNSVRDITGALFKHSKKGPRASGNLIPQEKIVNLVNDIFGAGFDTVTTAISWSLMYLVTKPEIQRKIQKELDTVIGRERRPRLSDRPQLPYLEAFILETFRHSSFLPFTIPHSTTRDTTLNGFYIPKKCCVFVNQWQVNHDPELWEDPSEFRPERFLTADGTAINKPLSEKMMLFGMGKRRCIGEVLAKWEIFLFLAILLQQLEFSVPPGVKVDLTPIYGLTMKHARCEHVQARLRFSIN
# Enterococcus faecium = assay: Antibacterial activity against Enterococcus faecium SR7940 clinical isolate assessed as growth inhibition by broth microdilution method; assay type: functional
# Streptococcus pneumoniae = assay: Antibacterial activity against Streptococcus pneumoniae SR26207 clinical isolate assessed as growth inhibition by broth microdilution method; assay type: functional
# Staphylococcus aureus [6] = assay: Antibacterial activity against Staphylococcus aureus SR20549 clinical isolate assessed as growth inhibition by broth microdilution method; assay type: functional
# Moraxella catarrhalis = assay: Antibacterial activity against Moraxella catarrhalis SR26840 clinical isolate assessed as growth inhibition by broth microdilution method; assay type: functional
# Chain of Cytochrome P450 2D6 (P10635 whole entry): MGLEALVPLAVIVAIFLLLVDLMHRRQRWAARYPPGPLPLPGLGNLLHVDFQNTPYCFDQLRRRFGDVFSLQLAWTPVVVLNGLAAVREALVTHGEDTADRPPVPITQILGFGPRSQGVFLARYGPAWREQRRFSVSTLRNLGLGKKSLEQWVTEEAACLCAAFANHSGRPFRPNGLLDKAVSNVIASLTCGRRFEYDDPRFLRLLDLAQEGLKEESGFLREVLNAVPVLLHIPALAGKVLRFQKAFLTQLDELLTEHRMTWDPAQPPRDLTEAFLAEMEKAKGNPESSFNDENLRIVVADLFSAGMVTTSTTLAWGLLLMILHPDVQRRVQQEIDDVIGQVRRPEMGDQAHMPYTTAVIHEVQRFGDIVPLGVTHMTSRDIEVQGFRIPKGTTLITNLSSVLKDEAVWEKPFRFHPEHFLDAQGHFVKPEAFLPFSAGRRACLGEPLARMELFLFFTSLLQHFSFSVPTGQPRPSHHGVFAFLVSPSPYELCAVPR
# Chain of Cytochrome P450 3A4 (P08684 whole entry): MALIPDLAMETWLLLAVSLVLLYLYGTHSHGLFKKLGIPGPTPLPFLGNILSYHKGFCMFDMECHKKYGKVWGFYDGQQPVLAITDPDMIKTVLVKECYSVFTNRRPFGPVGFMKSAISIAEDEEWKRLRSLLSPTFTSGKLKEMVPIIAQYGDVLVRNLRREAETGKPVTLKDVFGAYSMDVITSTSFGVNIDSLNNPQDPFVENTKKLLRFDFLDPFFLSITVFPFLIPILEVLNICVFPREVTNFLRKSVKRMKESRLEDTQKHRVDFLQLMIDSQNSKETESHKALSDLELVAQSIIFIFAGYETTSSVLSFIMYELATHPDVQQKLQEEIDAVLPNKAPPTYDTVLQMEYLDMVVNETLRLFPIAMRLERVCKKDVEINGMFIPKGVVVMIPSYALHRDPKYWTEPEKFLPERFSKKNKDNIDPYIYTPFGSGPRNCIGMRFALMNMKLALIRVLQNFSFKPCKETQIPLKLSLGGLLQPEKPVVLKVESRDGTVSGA
# Chain of Cytochrome P450 2C9 (P11712 whole entry): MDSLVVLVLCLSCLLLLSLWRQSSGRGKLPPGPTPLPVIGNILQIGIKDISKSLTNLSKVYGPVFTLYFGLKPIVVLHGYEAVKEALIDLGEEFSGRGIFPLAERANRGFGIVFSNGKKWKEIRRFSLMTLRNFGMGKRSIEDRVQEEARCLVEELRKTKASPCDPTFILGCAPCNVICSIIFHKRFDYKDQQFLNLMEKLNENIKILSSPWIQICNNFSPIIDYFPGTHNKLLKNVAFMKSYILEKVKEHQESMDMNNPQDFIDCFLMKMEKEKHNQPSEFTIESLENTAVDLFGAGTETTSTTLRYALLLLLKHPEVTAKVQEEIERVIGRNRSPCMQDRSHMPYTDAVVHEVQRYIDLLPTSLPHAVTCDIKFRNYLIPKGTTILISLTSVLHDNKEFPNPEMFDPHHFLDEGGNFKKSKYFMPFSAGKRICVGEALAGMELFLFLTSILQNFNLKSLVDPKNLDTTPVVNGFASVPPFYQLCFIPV
smiles,measurement,setting,value
COC(=S)NC[C@H]1CN(c2ccc(N3CCNN(C(=O)C(F)F)CC3)c(F)c2)C(=O)O1,MIC,Haemophilus influenzae,4 µg/mL
same,ED50,Staphylococcus aureus [1],0.77 mg/kg
same,"inhibition at 5 min, 30 µM",MAO-A,9.2%
same,MIC,Staphylococcus aureus [2],4 µg/mL
same,MIC,Enterococcus faecalis,0.25 µg/mL
same,IC50,Cytochrome P450 3A4,> 20 µM
same,IC50,Cytochrome P450 2C9,> 20 µM
same,MIC,Staphylococcus aureus [3],0.5 µg/mL
same,MIC,Staphylococcus aureus [4],0.25 µg/mL
same,"inhibition at 10 min, 30 µM",MAO-B,0.1%
same,Ratio ED50,Staphylococcus aureus [5],3
same,IC50,Cytochrome P450 2D6,> 20 µM
same,IC50,Cytochrome P450 1A2,> 20 µM
same,MIC,Enterococcus faecium,0.25 µg/mL
same,MIC,Streptococcus pneumoniae,0.063 µg/mL
same,MIC,Staphylococcus aureus [6],0.125 µg/mL
same,MIC,Moraxella catarrhalis,2 µg/mL
